pIC50: −log10 of the molar value.
Key:
[1] = biological target: T1, Polyunsaturated fatty acid 5-lipoxygenase (Homo sapiens) (UniProt P09917); assay: Inhibition of 5-Lipoxygenase in arachidonic acid-stimulated human neutrophils assessed as residual activity at 10 uM after 15 mins by HPLC analysis in presence of A23187
T1 sequence (whole entry): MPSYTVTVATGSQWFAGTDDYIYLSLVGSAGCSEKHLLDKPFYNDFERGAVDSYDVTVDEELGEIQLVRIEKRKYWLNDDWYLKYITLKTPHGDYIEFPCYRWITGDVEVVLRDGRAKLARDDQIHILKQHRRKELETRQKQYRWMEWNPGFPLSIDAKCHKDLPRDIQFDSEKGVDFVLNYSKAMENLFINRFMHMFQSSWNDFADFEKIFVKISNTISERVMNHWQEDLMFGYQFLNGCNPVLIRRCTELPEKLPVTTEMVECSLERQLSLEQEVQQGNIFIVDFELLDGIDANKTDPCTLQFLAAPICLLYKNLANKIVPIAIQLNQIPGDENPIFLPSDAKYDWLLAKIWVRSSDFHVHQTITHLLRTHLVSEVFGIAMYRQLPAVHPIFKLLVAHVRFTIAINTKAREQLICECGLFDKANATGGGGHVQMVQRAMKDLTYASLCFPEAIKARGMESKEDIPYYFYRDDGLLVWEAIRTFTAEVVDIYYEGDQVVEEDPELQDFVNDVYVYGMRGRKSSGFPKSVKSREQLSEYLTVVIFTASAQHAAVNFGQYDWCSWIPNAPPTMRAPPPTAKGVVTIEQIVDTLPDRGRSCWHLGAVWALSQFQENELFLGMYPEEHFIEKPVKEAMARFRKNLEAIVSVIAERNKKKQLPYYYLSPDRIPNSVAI
Summary of the method: (§1)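 Human neutrophils, 5 × 10^6/mL in PBS/glucose/1 mM CaCl2, preincubated 15 min at RT, then 2.5 µM A23187 plus 20 µM AA for 10 min at 37 °C. Methanol stop, PGB1 internal standard, HPLC of LTB4, its all-trans isomers and 5-H(p)ETE. Residual % versus 0.3% DMSO vehicle, mean ± SEM, n = 3–5. IC50 by linear interpolation from 4–5 concentrations.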

[2] = biological target: T2, Polyunsaturated fatty acid 5-lipoxygenase (Homo sapiens, UniProt P09917); assay: Inhibition of 5-Lipoxygenase in arachidonic acid-stimulated human neutrophils after 15 mins by HPLC analysis in presence of A23187; summary of the method: as §1
T2 sequence (P09917 whole entry): T1 sequence (whole entry)

[3] = biological target: T1, Polyunsaturated fatty acid 5-lipoxygenase (Homo sapiens); assay: Inhibition of recombinant human 5-Lipoxygenase expressed in Escherichia coli lysate assessed as residual activity at 10 uM after 10 mins by HPLC analysis
Summary of the method: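 Human 5-LO expressed at 30 °C in E. coli MV1190 (pT3-5LO); lysate 40,000 g supernatant in PBS pH 7.4 with 1 mM EDTA. Preincubated with compound 10 min at 4 °C, warmed 30 s at 37 °C. Started with 2 mM CaCl2 plus 20 µM AA, 10 min at 37 °C. Methanol stop, HPLC. Residual % versus 0.3% DMSO vehicle, n = 3–5.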

| Compound | Activity [1] | pIC50 [2] | Activity [3] |
| --- | --- | --- | --- |
| O=C(CCc1cc(-c2ccc(F)cc2)n(-c2ccc(Cl)nn2)n1)Oc1ccc(-n2ccnc2)cc1 | 111% | – | 71.7% |
| O=C(CCc1cc(-c2ccc(F)cc2)n(-c2ccc(Cl)nn2)n1)Oc1ccc(-c2ccsc2)cc1 | 90.8% | – | 83.4% |
| O=C(CCc1cc(-c2ccc(C(F)(F)F)cc2)n(-c2ccc(Cl)nn2)n1)Oc1ccc(C2CCCC2)cc1 | 77.2% | – | 92% |
| NC(=O)C1CCN(C(=O)CCc2cc(-c3ccc(C(F)(F)F)cc3)n(-c3ccc(Cl)nn3)n2)CC1 | 104% | – | 103% |
| COc1ccc(NC(=O)CCc2cc(-c3ccc(F)cc3)n(-c3ccc(Cl)nn3)n2)cc1 | 88.3% | – | 91.6% |
| Cc1ccc(-c2cc(CCC(=O)Oc3ccc(OC(F)(F)F)cc3)nn2-c2ccc(Cl)nn2)cc1 | 70.5% | – | 116% |
| Cc1ccc(-c2cc(CCC(=O)Nc3ccc(N4CCOCC4)nc3)nn2-c2ccc(Cl)nn2)cc1 | 106% | – | 90% |
| O=C(CCc1cc(-c2ccc(C(F)(F)F)cc2)n(-c2ccc(Cl)nn2)n1)N1CCN(C(=O)c2ccco2)CC1 | 81.8% | – | 126% |
| Cc1ccc(-c2cc(CCC(=O)Oc3ccc(Oc4ccc(C(F)(F)F)cc4)cc3)nn2-c2ccc(Cl)nn2)cc1 | 86.5% | – | 95% |
| O=C(CCc1cc(-c2ccc(C(F)(F)F)cc2)n(-c2ccc(Cl)nn2)n1)Oc1ccc(-n2cccc2)cc1 | 94.1% | – | 90.8% |
| CCCCCCCOc1ccc(OC(=O)CCc2cc(-c3ccc(F)cc3)n(-c3ccc(Cl)nn3)n2)cc1 | 90.1% | – | 86.5% |
| O=C(CCc1cc(-c2ccc(F)cc2)n(-c2ccc(Cl)nn2)n1)N1CCN(C(=O)C2CCCO2)CC1 (stereo unspecified) | 95% | – | 90.8% |

Continued, values first:

| Activity [1] | pIC50 [2] | Activity [3] | Compound |
| --- | --- | --- | --- |
| 13.2% | 5.59 | 143% | CC(C)(C)c1ccc(CN2CCN(C(=O)CCc3cc(-c4ccc(F)cc4)n(-c4ccc(Cl)cc4)n3)CC2)cc1 |
| 44.5% | 5.52 | 87.3% | CC(C)(C)c1ccc(CN2CCN(C(=O)CCc3cc(-c4ccc(C(F)(F)F)cc4)n(-c4ccc5ccccc5n4)n3)CC2)cc1 |
| 3.7% | 5.60 | 78.5% | CC(C)(C)c1ccc(CN2CCN(C(=O)CCc3cc(-c4ccc(F)cc4)n(-c4ccccc4)n3)CC2)cc1 |
| 96.3% | – | 93.6% | CCS(=O)(=O)N1CCN(C(=O)CCc2cc(-c3ccc(C)cc3)n(-c3ccc(Cl)nn3)n2)CC1 |
| 14.6% | 5.55 | 107% | Cc1ccc(-c2cc(CCC(=O)N3CCN(Cc4ccc(C(C)(C)C)cc4)CC3)nn2-c2ccc(Cl)nn2)cc1 |
| 17.4% | 5.54 | 88.9% | CC(C)(C)c1ccc(CN2CCN(C(=O)CCc3cc(-c4ccc(C(F)(F)F)cc4)n(-c4ccc(Cl)nn4)n3)CC2)cc1 |
| 27.7% | 5.54 | 111% | Cc1ccc(-c2cc(CCC(=O)N3CCN(Cc4ccc(C(C)(C)C)cc4)CC3)nn2-c2ccc(Cl)cc2)cc1 |
| 67.3% | – | 92.7% | CC(C)(C)c1ccc(OC(=O)CCc2cc(-c3ccc(F)cc3)n(-c3ccc(Cl)nn3)n2)cc1 |
| 86% | – | 106% | Cc1ccc(-c2cc(CCC(=O)N3CCN(CC4CCCO4)CC3)nn2-c2ccc(Cl)nn2)cc1 (stereo unspecified) |
| 36.2% | 5.10 | 56.1% | COc1ccc(-n2nc(CCC(=O)N3CCN(Cc4ccc(C(C)(C)C)cc4)CC3)cc2-c2ccc(C(F)(F)F)cc2)nn1 |
| 12.7% | 5.54 | 109% | CC(C)(C)c1ccc(CN2CCN(C(=O)CCc3cc(-c4ccc(C(F)(F)F)cc4)n(-c4ccccc4)n3)CC2)cc1 |
| 27.1% | 5.48 | 86.1% | COc1ccc(-n2nc(CCC(=O)N3CCN(Cc4ccc(C(C)(C)C)cc4)CC3)cc2-c2ccc(C)cc2)nn1 |
| 10.4% | 5.55 | 114% | CC(C)(C)c1ccc(CN2CCN(C(=O)CCc3cc(-c4ccc(F)cc4)n(-c4ccc5ccccc5n4)n3)CC2)cc1 |
| 43.9% | 5.10 | 138% | CC(C)(C)c1ccc(CN2CCN(C(=O)CCc3cc(-c4ccc(C(F)(F)F)cc4)n(-c4ccc(Cl)cc4)n3)CC2)cc1 |
| 50.1% | < 5.00 | 69.2% | COc1ccc(-n2nc(CCC(=O)N3CCN(Cc4ccc(C(C)(C)C)cc4)CC3)cc2-c2ccc(F)cc2)nn1 |
